Laboratory results: PMC5126733 (Journal of medicinal chemistry, 2015)

How the values were obtained:
[1] = molecular target: T1, recombinant human ER-α (Homo sapiens, UniProt P03372); conditions: at 100 μM compound; compound 7; cited from earlier work
T1 sequence (P03372 1-595): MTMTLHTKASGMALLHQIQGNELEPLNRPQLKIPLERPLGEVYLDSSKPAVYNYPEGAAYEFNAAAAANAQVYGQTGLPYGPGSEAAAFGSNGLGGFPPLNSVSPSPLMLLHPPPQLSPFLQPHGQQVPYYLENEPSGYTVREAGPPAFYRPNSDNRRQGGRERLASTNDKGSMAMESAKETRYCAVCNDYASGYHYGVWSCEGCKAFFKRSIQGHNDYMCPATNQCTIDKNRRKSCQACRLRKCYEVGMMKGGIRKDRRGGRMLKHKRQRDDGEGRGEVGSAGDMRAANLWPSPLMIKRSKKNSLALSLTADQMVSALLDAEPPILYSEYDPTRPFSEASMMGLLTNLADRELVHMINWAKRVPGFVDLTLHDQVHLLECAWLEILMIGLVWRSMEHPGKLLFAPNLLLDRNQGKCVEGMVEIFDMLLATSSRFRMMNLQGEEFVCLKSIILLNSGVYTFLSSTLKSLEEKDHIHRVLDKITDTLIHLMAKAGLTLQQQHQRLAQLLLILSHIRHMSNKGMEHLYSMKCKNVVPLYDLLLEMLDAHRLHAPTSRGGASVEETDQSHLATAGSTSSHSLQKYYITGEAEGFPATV

[2] = test system: ER in MCF-7-2a cells; conditions: cited from earlier work
[3] = molecular target: T2, recombinant human aromatase (CYP19) (Homo sapiens, UniProt P11511); assay: Inhibition of recombinant human aromatase; format: biochemical; conditions: ratio of aromatase IC50 values vs compound 7
T2 sequence (P11511 1-503): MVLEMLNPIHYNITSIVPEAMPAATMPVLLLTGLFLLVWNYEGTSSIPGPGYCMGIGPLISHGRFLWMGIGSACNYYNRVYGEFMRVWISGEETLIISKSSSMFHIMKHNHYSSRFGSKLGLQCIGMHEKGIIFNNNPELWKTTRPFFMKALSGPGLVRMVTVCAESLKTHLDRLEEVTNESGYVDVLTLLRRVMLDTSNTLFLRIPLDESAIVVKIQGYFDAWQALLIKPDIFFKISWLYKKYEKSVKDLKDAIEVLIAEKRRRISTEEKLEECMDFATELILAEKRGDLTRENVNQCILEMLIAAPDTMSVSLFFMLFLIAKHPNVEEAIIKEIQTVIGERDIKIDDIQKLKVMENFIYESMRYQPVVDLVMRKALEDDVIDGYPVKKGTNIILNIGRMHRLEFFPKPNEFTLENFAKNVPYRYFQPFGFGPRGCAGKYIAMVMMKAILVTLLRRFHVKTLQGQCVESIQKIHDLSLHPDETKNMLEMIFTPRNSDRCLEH

[4] = test system: progesterone receptor (PGR) mRNA expression in MCF-7 human breast cancer cells; assay: Antagonism of β-estradiol; format: cell-based; conditions: MCF-7 cells, 1 μM compound, 10 nM E2, 24 h
Method in brief: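 MCF-7 cells were grown in MEM with 10% FBS at 37 °C in 5% CO2, then preconditioned 72 h in charcoal-stripped FBS. They were treated 24 h with 1 μM test compound, vehicle (0.1% methanol) or a positive-control antiestrogen, all with 10 nM E2. PGR mRNA was measured by TaqMan RT-qPCR (40 cycles), normalized to GAPDH by 2−ΔΔCt, and expressed as % of E2-stimulated expression.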

[5] = combination arm (with tamoxifen) of the ATAC trial; cited from earlier work
[6] = test system: postmenopausal women with breast cancer; conditions: five-year ATAC trial, anastrozole alone compared to tamoxifen alone; cited from earlier work

In the case of CCC(=C(c1ccc(O)cc1)c1ccc(O)cc1)c1ccccc1 [Compound 7], the ER-α percent competition [1] is given as 80% competition and the ER antagonist/agonist character [2] is given as “good ER antagonist without significant agonistic side effects”.

In the case of Oc1ccc(C(=C(Cn2ccnc2)c2ccccc2)c2ccc(O)cc2)cc1 [Compound 12, 4,4'-(3-(1H-Imidazol-1-yl)-2-phenylprop-1-ene-1,1-diyl)diphenol], the “fold improvement in aromatase inhibitory activity compared with 7” value [3] is reported as greater than 5000 fold and the “PGR mRNA expression level in the presence of 10 nM E2 (E2 alone = 100%)” value (shortened to “PGR mRNA expression level … (E2 alone = 100%)”) [4] is reported as 26-31%.

In the case of Oc1ccc(C(Cn2ccnc2)=C(c2ccc(O)cc2)c2ccc(O)cc2)cc1 [Compound 18a, 4,4',4”-(3-(1H-Imidazol-1-yl)prop-1-ene-1,1,2-triyl)triphenol], the “PGR mRNA expression level … (E2 alone = 100%)” value [4] is reported as 26-31%.

In the case of Oc1ccc(C(=C(Cn2ccnc2)c2ccc(O)c(F)c2)c2ccc(O)cc2)cc1 [Compound 18b, 4,4'-(2-(3-Fluoro-4-hydroxyphenyl)-3-(1H-imidazol-1-yl)prop-1-ene-1,1-diyl)diphenol], the “PGR mRNA expression level … (E2 alone = 100%)” value [4] is reported as 26-31%.

With Nc1ccc(C(Cn2ccnc2)=C(c2ccc(O)cc2)c2ccc(O)cc2)cc1 [Compound 26, 4,4'-(2-(4-Aminophenyl)-3-(1H-imidazol-1-yl)prop-1-ene-1,1-diyl)diphenol] the “PGR mRNA expression level … (E2 alone = 100%)” value [4] was 26-31%.

For CC(C)(C#N)c1cc(Cn2cncn2)cc(C(C)(C)C#N)c1 [anastrozole], the “lowering of serum concentration of anastrozole in the combination arm” value [5] is listed as 27%, the “improvement of disease-free survival” value [6] is listed as 13% and the “reduction in occurrence of contralateral breast cancer” value [6] is listed as 42%. The “reduction in risk of distant metastasis” value [6] was 14% and the “reduction in the time-to-recurrence” value [6] was 21%.

For Endoxifen, the “PGR mRNA expression level … (E2 alone = 100%)” value [4] was 10%.
